High-throughput results as filed in PubChem.
NF-kB neuron act = NF-kB expression increase, human neuronal cells; NF-kB reporter expression; stronger effect = higher value; fold change at 12.5 µM; hit rate 1.6% among 190,000; AID 1239; in the data active = fold change above about 3.3
APP 5'UTR act = activates APP 5'UTR luciferase reporter; SH-SY5Y APP 5'UTR luciferase reporter, luminescence; zero percent = DMSO vehicle wells; activation, % at 2 µM; hit rate 1% among 190,000; AID 1276;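 active = activation above a set limit, based on mean plus 3 SD of controls, cut at about 140% in these data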
TRAIL sens C8 = caspase-8 TRAIL sensitization. AID 624354. NB7+C8 cells + TRAIL, ATPlite viability luminescence. inhibition (viability loss, TRAIL sensitization), % at 10 µM. hit rate 1% among 360,000;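 active = compounds causing at least 50% loss of cell viability in the single-dose screen, relative to plate controls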
FLuc act counter = firefly luciferase counter-screen for stimulation assays. P08659. ATPlite luciferase biochemical, luminescence, 10 min; 0 = ATP-free wells, 1 = DMSO control. activation factor at 10 µM. 200,000 tested, under 10 active. AID 1027;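 active = luciferase activation factor, scaled between plate controls, of at least 2 with compound at 10 µM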
Target sequence (P08659 whole entry, looked up): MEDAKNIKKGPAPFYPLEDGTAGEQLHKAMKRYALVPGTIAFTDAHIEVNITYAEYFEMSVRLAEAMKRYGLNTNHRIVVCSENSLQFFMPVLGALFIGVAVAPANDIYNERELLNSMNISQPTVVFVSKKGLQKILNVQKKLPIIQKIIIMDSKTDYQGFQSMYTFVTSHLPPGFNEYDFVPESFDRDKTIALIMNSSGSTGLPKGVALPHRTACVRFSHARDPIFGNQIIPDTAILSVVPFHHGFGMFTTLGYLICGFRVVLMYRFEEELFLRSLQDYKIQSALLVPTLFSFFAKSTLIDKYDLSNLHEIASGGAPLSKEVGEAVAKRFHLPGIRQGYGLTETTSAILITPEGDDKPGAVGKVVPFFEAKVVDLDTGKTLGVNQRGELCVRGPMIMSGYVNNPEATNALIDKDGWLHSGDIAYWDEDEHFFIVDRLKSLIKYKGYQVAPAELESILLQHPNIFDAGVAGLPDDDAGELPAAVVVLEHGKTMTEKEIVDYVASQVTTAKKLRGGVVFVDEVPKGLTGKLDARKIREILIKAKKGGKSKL
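Assay system: Luciferase/luciferin reagent mix; Medium: PBS as buffer for the ATP substrate; Dosing: test compounds dosed from 2 mM stocks in 100% DMSO; Times: 10 min, room temperature; Signal: luminescence from luciferase reaction; Read-out: luciferase activation; Controls: No-ATP low control, compound-free enzyme-plus-ATP high control.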
PPC-1+TRAIL kill = compounds killing PPC-1 cancer cells with TRAIL present (potentiator screen, no TRAIL-free arm); PPC-1 cells + TRAIL, ATPLite viability luminescence; hit rate 0.41% among 220,000; cell killing (% activity), % at 4 µM or 5 µM;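 active = cell killing above 50% in the first pass at 4 µM, then a duplicate retest at 5 µM averaging 50% or more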
FLuc inh counter = Photinus pyralis luciferase inhibition counter-screen; P08659; ATPLite firefly luciferase biochemical luminescence, 10 min; inhibition, % at 10 µM; hit rate 1.5% among 200,000;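 active = inhibition above about 50% when tested at 10 µM, limit read from the data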
PPC-1 tox = kills PPC-1 cells. shares compounds with PPC-1+TRAIL kill. PPC-1 viability, ATPlite luminescence, overnight. cytotoxicity, % at 5 µM. hit rate 50% among 1,200. AID 1447;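 active = reconfirmed compounds whose average cytotoxicity reaches 50% or more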
Hits are given with their value; . = inactive; / = no result shown. An excerpt weighted towards active compounds, which were near 2.2% of everything screened.

SMILES | NF-kB neuron act | APP 5'UTR act | TRAIL sens C8 | FLuc act counter | PPC-1+TRAIL kill | FLuc inh counter | PPC-1 tox
CCCCCCCn1c2c(c(=N)c3ccccc31)CCC2 | . | . | 60 | . | . | . | .
COc1ccc(S(=O)(=O)Nc2ccc(O)c3ccccc23)cc1 | . | . | . | . | . | . | .
O=C(/C=C/c1ccc(O)cc1)c1ccc(NC2=C(N3CCCCC3)C(=O)c3ccccc3C2=O)cc1 | . | . | . | . | 70 | . | 58
Clc1ccccc1CSc1nc2ccncc2[nH]1 | . | . | 76.2 | . | 74.7 | 90.4 | 75.6
N#CCn1cnc2sc(-c3ccccc3)cc2c1=O | . | . | . | . | . | . | /
COc1ccc(-c2cc(=O)oc3c(O)c(O)ccc23)cc1 | / | / | . | / | / | / | /
O=c1c2ccccc2cnn1-c1ccc(Cl)nn1 | . | . | . | . | . | . | /
CN(Cc1ccccc1)C(=O)[C@@H]1CCCN1C(=O)OC(C)(C)C | / | / | . | / | / | / | /
Cc1ccc(NC(=O)CCC(=O)NNC(=O)c2ccccc2[N+](=O)[O-])c(C)c1 | . | . | . | . | . | . | .
CC[n+]1c(/C=C2\Sc3ccccc3N2C)ccc2cccc(C)c21 | . | . | . | . | . | . | .
COc1ccc(-c2n(Cc3ccccc3)c3ccccc3[n+]2Cc2ccccc2)cc1 | . | . | . | . | . | . | .
COc1ccc(Cc2c(C3CCCCC3)nc3c(Cl)cc(C(F)(F)F)cn23)c(C)c1 | / | / | . | / | / | / | /
COc1ccc(Cl)cc1NC(=S)N1CCN(S(C)(=O)=O)CC1 | / | / | . | / | . | / | /
CCN(CC(=O)Nc1c(C(=O)OC)[nH]c2ccc(Cl)cc12)c1ccc2c(c1)OCO2 | . | . | . | . | . | . | .
COc1ccccc1-c1nnc(NC(=O)CSc2nncn2C)s1 | . | . | 83.4 | . | 76.8 | 93.8 | 68.4
O=C(CCl)N=c1sccn1Cc1cccc2ccccc12 | . | . | 95 | . | 97 | . | 98
O=C(/C=C/c1ccccc1)NC(=S)NNC(=O)Cc1cccs1 | . | . | . | . | . | . | /
Cc1ccc2oc(/N=C(\N)NC(=O)C(C)(C)C)nc2c1 | / | / | 86 | / | 83 | / | 83
CCC(C)n1c(SCC(=O)Nc2cc(C)on2)nc2ccccc2c1=O (stereo not given) | . | . | . | . | . | . | /
N#CCc1c(C#N)c(N)nc(N2CCN(Cc3ccc4c(c3)OCO4)CC2)c1C#N | . | . | . | . | . | . | .
O=C(CSc1nnc(-c2ccc(O)cc2)o1)Nc1ccc2c(c1)OCCO2 | . | 135.3 | . | . | 65.3 | . | 66.0
Cc1nnc(NC2=NCCC2)s1 | . | . | . | . | . | . | .
COc1ccccc1-c1cnc(C(O)c2ccc(SC)cc2)[nH]1 (stereo not given) | / | / | . | / | / | / | /
CS(=O)(=O)c1ccc(C(=O)OCC(=O)NC23CC4CC(CC(C4)C2)C3)cc1[N+](=O)[O-] | . | . | . | . | . | . | .
CC(=O)OC(Cn1nc(C)cc1C)c1ccccc1 (stereo not given) | . | . | . | . | . | . | .
SMILES | NF-kB neuron act | APP 5'UTR act | TRAIL sens C8 | FLuc act counter | PPC-1+TRAIL kill | FLuc inh counter | PPC-1 tox
Cc1noc(C)c1COc1ccccc1C(=O)N1CCN(S(=O)(=O)c2ccc(C(C)C)cc2)CC1 | / | / | . | / | / | / | /
Cc1ccc(-n2c(-c3ccccc3)c[n+]3c2CCc2ccccc2-3)c(C)c1 | . | . | . | . | . | . | .
Cc1nc(NC(=S)NC(=O)c2ccco2)sc1C(=O)N(C)C | / | / | . | / | / | / | /
COC(=O)C[C@H]1C=C[C@H](NC(=O)Nc2ccccc2F)[C@@H](CO)O1 | / | / | . | / | / | / | /
C/C(=N/OCC(=O)Nc1ccc(C)cc1C)c1cccs1 | . | . | . | . | . | . | .
COc1cccc(-c2noc(CCC(=O)NC3CCCCC3)n2)c1 | . | . | . | . | . | . | .
CCCCN(C=O)c1c(CC)nc2c(OCc3ccc(Cl)cc3Cl)cccn12 | / | / | . | / | / | / | /
O=S1(=O)CC(N2CC=CC2)CN1Cc1cn(Cc2ccc(Cl)cc2)nn1 (stereo not given) | / | / | . | / | / | / | /
O=C(NCCNCCO)c1c(O)c2cccc3c2n(c1=O)CCC3 | . | . | . | . | . | . | .
CCN(CC)CCOC(=O)/C=C/c1ccccc1 | / | / | . | / | . | / | /
COc1ccc(/C=N\n2nnc3ccccc32)cc1 | . | 191.1 | 55.3 | . | . | 68.8 | .
COc1cccc(CSc2nc3ccncc3[nH]2)c1 | / | / | 85.9 | / | 83.2 | / | 80.7
CC(C)(C)c1ccc(NC(=O)c2cc(C3CCCN(C(=O)CCc4ccccc4)C3)on2)cc1 (stereo not given) | / | / | . | / | / | / | /
O=C(NCC1CCCO1)c1sc2ccccc2c1Cl (stereo not given) | . | . | . | . | . | . | /
O=C(C1=NOC2(C1)C(=O)Nc1ccccc12)N1CCCCC1 (stereo not given) | / | / | . | / | / | / | /
Cc1cc2nc3ccc(=[N+](C)C)cc-3sc2cc1N | / | / | 51 | / | 72 | / | 72
O=C(CSc1nnc(-c2ccccc2Cl)o1)Nc1ccccn1 | . | . | 52 | . | 63 | . | 65
Cn1c(NC(=O)c2ccco2)c(-c2ccccc2)c(=O)c2ccccc21 | . | . | . | . | . | . | .
S=C(c1ccc(-c2cc(Cl)ccc2Cl)o1)N1CCOCC1 | . | . | . | . | . | . | /
Cc1ccc(NC(=O)c2ccc3c(c2)OCCO3)cc1 | 4.07 | 145.1 | 67.2 | . | 56.3 | 89.0 | 55.5
O=C(CCl)N=c1sccn1Cc1ccc(Cl)cc1Cl | . | . | 97 | . | 98 | . | 96
O=C(CCCN1C(=O)CCC1=O)Nc1ccc2c(c1)OCO2 | . | . | . | . | . | . | .
Cc1ccc(-c2nc(N/N=C/c3cccnc3)c3ccccc3n2)cc1 | . | . | 91 | . | 91 | 97 | 85
COc1ccc(-c2cc3nc(C)n(N)c(=O)c3s2)cc1 | / | / | 86 | / | 89 | / | 90
O=C(CN1C(=O)C2(OCCCO2)c2ccccc21)NCc1ccccc1 | . | . | . | . | . | . | .
SMILES | NF-kB neuron act | APP 5'UTR act | TRAIL sens C8 | FLuc act counter | PPC-1+TRAIL kill | FLuc inh counter | PPC-1 tox
COC(=O)c1ccc(COc2ccc(C)cc2[N+](=O)[O-])o1 | / | / | . | / | . | / | .
CCOC(=O)Cn1c(-c2cccnc2)nc(-c2ccccc2)c1-c1ccccc1 | / | / | . | / | / | / | /
C/C(=N\NC(=O)c1ccccc1O)c1cccs1 | 3.6 | . | 70 | . | 58 | 92 | 54
COc1ccc(-c2nc3ccccc3[nH]2)cc1 | 5 | 185 | 79 | . | 78 | 93 | 77
CCC(=O)Nc1cc2nn(-c3ccc(C)cc3)nc2cc1C | . | . | 65 | . | 59 | 66 | 55
CC(C)Nc1nc(Nc2ccc(C(N)=O)cc2)c2sccc2n1 | / | / | . | / | / | / | /
O=Nc1c2cc(-c3ccccc3)[nH]nc-2c2ccccc12 | 4.75 | . | 72.0 | . | 73.5 | 87.0 | 74.9
Cc1ccc(CNc2ccc3c(c2)ncn3C)cc1 | . | . | . | . | . | . | /
